“Also recorded” adds a separate entry of the source.
What was measured:
[1] = molecular target: T1, human TG2 (Homo sapiens, UniProt P21980); experiment: TG2 steady-state kinetics of substrates, wild-type TG2 ± α2M and vs pH; type: biochemical; settings: kcat of AC-PQLPF-NH2
T1 sequence (P21980 1-687): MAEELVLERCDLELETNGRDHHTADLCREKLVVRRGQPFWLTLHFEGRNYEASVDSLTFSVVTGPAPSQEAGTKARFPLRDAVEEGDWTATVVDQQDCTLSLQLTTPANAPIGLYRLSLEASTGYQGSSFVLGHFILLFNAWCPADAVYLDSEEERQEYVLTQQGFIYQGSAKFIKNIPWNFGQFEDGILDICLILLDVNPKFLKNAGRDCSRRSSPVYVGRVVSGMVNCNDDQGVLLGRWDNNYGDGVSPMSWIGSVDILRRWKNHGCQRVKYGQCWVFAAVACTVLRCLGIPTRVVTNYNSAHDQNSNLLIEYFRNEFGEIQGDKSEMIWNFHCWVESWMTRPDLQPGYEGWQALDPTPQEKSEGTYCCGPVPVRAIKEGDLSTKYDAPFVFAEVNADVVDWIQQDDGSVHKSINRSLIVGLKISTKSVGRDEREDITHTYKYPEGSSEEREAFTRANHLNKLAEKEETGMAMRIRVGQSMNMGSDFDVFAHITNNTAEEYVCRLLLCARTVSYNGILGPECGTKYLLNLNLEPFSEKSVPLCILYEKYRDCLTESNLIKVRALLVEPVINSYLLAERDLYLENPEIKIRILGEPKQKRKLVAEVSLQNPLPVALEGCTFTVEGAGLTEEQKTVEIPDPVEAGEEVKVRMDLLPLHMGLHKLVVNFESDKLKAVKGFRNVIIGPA
Procedure, shortened: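 His6-tagged human TG2 from E. coli BL21(DE3) was purified by Ni-NTA and anion exchange, reduced, and desalted into PBS. It was assayed at 1 μM final, ± recombinant human α2M (Expi293F-expressed), with GDH/α-ketoglutarate/NADH coupling in 200 mM MOPS pH 7.2 with 5 mM CaCl2. Substrate was Ac-PQLPF-NH2 unless otherwise specified. Absorbance at 340 nm was followed for 60 min at 25 °C. Steady-state rates came from linear progress-curve slopes; triplicate.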

[2] = molecular target: T2, TG2 derivative lacking the C-terminal β-barrel domain (Homo sapiens, UniProt P21980); experiment: Kinetics of truncated TG2 lacking the C-terminal β-barrel domain; type: biochemical; settings: TG2 derivatives lacking the C-terminal β-barrel domain
T2 sequence (P21980 1-586): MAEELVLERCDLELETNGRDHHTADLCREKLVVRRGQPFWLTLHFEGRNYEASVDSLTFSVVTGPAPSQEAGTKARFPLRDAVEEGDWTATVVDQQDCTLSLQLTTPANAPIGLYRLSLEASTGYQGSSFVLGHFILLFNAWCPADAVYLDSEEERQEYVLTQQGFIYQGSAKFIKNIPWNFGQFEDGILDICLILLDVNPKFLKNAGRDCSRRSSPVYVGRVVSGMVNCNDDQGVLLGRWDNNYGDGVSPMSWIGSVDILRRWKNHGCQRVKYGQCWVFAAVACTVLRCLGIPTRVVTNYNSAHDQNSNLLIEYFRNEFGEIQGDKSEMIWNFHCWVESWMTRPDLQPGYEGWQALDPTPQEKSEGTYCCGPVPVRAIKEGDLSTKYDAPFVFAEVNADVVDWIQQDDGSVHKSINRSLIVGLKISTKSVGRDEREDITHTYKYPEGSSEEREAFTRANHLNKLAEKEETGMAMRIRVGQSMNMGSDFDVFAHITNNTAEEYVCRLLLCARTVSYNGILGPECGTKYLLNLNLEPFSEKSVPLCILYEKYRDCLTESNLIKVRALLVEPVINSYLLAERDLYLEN
Procedure, shortened: (§1)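 Truncated human TG2 constructs with N-terminal His tags (residues 1-586 lacking β2; residues 1-460 lacking β1 and β2) were expressed in Rosetta2 E. coli and purified by Ni, anion exchange and SEC. The assay was GDH-coupled: 200 mM MOPS pH 7.2, 5 mM CaCl2, 10 mM α-ketoglutarate, 18 U/mL GDH, 0.5 mM NADH and Ac-PQLPF-NH2. Reduced enzyme was at 1 μM final, ± Expi293F-expressed human α2M. NADH loss was read at 340 nm for 60 min at 25 °C. Rates came from linear slopes; triplicate.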

[3] = molecular target: T3, TG2 derivative harboring the N-terminal and catalytic domains but lacking both β-barrel domains (Homo sapiens, UniProt P21980); experiment: Kinetics of truncated TG2 lacking both β-barrel domains; type: biochemical; settings: TG2 derivative lacking both β-barrel domains
T3 sequence (P21980 1-460): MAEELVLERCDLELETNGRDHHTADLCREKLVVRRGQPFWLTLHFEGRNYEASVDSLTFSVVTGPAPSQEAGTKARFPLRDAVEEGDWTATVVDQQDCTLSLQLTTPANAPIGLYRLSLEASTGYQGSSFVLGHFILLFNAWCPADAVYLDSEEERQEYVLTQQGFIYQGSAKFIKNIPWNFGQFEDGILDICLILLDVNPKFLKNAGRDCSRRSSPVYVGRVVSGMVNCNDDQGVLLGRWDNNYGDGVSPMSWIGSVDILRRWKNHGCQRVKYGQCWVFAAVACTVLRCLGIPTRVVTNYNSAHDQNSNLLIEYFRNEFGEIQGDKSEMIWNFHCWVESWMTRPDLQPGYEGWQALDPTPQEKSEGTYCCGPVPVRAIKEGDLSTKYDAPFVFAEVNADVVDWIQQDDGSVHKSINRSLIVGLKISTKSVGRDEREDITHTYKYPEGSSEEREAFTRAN
Procedure, shortened: as §1

[4] = tested on: NRK cells; experiment: Uptake of fluorescent TG2 probes by NRK cells; type: cell-based, rat; settings: HB230 1 μM
Procedure, shortened: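 NRK cells were grown in DMEM. Media were replaced, and 1 μM probe was co-incubated for 90 min with α2M at varied levels (some Alexa 555 NHS-labelled), plus TRX as specified. Cells were washed in HBSS, fixed in 2% PFA, DAPI-stained and imaged by confocal microscopy. Puncta were counted with a circularity cutoff of 0.3 and a minimum size threshold, then normalized to cell number by DAPI.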

[5] = tested on: wild-type MEFs; experiment: Internalization of HB230 and α2M by wild-type MEFs; type: cell-based, mouse; settings: α2M 100 μg/mL, HB230 10 μM, exogenous TRX and betamethasone
[6] = tested on: LRP-1 knock-out MEFs; experiment: Internalization of HB230 and α2M by LRP-1 knock-out MEFs; type: cell-based, mouse; settings: α2M 100 μg/mL, HB230 10 μM, exogenous TRX and betamethasone
[7] = tested on: 9022 cells (HLA-DQ2 homozygous B-cell line); experiment: Cell surface presentation by HLA-DQ2 expressing 9022 B cells; type: cell-based, human; settings: 100 nM TG2; 150 cells from 2-4 frames of 3-6 replicates
Procedure, shortened: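 EBV-immortalised HLA-DQ2-homozygous B cells in RPMI with 10% FBS and 1% PenStrep, pelleted, resuspended and left 20 min at 37 °C to adhere on poly-L-lysine-coated glass. Cy5-33mer, α2M and 100 nM recombinant human TG2 (E. coli, His6) added for 2.5 h. Anti-HLA-DQ2 (1:50) then Alexa 488 secondary, each 20 min on ice, fixed, DAPI, confocal. Cells with surface HLA-DQ2/Cy5 overlay scored; 2-4 frames of 3-6 replicates.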

[8] = tested on: transglutaminase-2 (TG2); experiment: Bio-layer interferometry of α2M-TG2 interaction; type: binding; settings: preliminary efforts

“α2M: ~800 kDa homotetrameric pan-protease inhibitor” was tested, and the “inhibition of TG2 by α2M, mechanism” value [1] was “non-competitive inhibition mechanism of TG2 by α2M”, the “inhibition of truncated TG2 by α2M” value [2] was “Inhibition was abolished” and the “inhibition of truncated TG2 by α2M” value [3] was “Inhibition was abolished”. For the same substance, the “α2M concentration up to which HB230 uptake increases (saturation)” value ([4]; 90 min) was ~ 100 μg/mL, the “effect of α2M on HB230 uptake” value ([4]; α2M supplementation) was “strong dose-dependent increase in uptake of HB230; also recorded: predominantly appeared to affect the size and number of the larger puncta” and the “internalization by wild-type MEFs” value [5] was “readily internalize”. For the same substance, the “internalization by LRP-1 knock-out MEFs” value [6] was “markedly reduced uptake”, the “effect of α2M on cell surface 33mer” value [7] was “enhanced upon addition of exogenous α2M; also recorded: the number of cells displaying gluten peptides on their surface increases” and the “detection of α2M-TG2 interaction” value [8] was “unsuccessful”.
